This is an account of results in ChEMBL document CHEMBL1135477, “Antifungal agents. 10. New derivatives of 1-[(aryl)[4-aryl-1H-pyrrol-3-yl]methyl]-1H-imidazole, synthesis, anti-candida activity, and quantitative structure-analysis relationship studies” (J Med Chem, 2002).

Structures are written as SMILES. Converted amounts (≈) assume the structure as drawn.

What all share (assay type): functional
For series [1], the system named is Candida. Briefly: Tested in vitro for antifungal activity against Candida species. at pH 7.2 (percent of resistant species at 256 ug/mL). The method in brief: (§1)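 Broth serial-dilution test in Sabouraud broth at pH 7.2 or 5.8, against 3 fresh clinical non-albicans isolates (two C. glabrata, one C. krusei). Inocula were 10³/mL, pre-grown 18 h at 37 °C. Compound was twofold-diluted over 0.25–256 µg/mL and read at 24 h, 37 °C for visible growth.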

The test system of series [2] is Candida albicans. Description: In vitro antifungal activity against Candida albicans (40 strains) at pH 5.8,(percent of resistant species at 256 ug/mL). The gist of the method: (§2)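 Broth serial-dilution test in Sabouraud broth at pH 7.2 or 5.8, against 40 fresh clinical C. albicans isolates from hospitalized patients. Inocula were 10³/mL, pre-grown 18 h at 37 °C in Sabouraud dextrose broth. Compound from a DMSO/water stock was twofold-diluted over 0.25–256 µg/mL. Visible growth was read at 24 h, 37 °C.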

The subject of series [3] is Candida. Description: Tested in vitro for antifungal activity against Candida species. at pH 7.2 (value ranges from 0.5 to 8). The gist of the method: (§3)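 Fresh clinical isolates (two C. glabrata, one C. krusei) were pre-grown 18 h at 37 °C in Sabouraud dextrose broth. Broth double-dilution was run in Sabouraud broth at pH 5.8 or 7.2 over 0.25–256 µg/mL from a DMSO/water stock, with 10³/mL inoculum.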

The subject of series [4] is Candida albicans. Briefly: In vitro antifungal activity against Candida albicans (40 strains) at pH 7.2. The gist of the method:
(§4)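 Broth serial-dilution MIC against 40 clinical C. albicans isolates from hospitalized patients, grown in Sabouraud broth at pH 7.2 or 5.8. Cells were pre-grown 18 h at 37 °C, inoculated at 10³/mL, and read at 24 h, 37 °C. Doubling dilutions ran 0.25–256 μg/mL from a DMSO/water solution. MIC was the lowest concentration with no visible growth against a DMSO/water blank.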

For series [5], the system named is Candida albicans. Briefly: In vitro antifungal activity against Candida albicans (40 strains) at pH 7.2,(percent of resistant species at 256 ug/mL). The method in brief: as §2
Series [6] relates to Candida albicans. Briefly: Tested in vitro for antifungal activity against Candida albicans at pH 5.8. The method in brief: as §4
The subject of series [7] is Candida. Briefly: (§5) In vitro antifungal activity against 40 strains at pH 5.8,(percent of resistant species at 256 ug/mL). The gist of the method: as §2
The subject of series [8] is Candida albicans. Description: Tested in vitro for antifungal activity against Candida albicans at pH 5.8 (range 1-8). The gist of the method:
as §4

Series [9] has as its system Candida albicans. Briefly: In vitro antifungal activity against Candida albicans (40 strains) at pH 7.2(value ranges from 0.5 to 32). The gist of the method:
as §4

The subject of series [10] is Candida. Briefly: Tested in vitro for antifungal activity against Candida species. at pH 5.8. The gist of the method: (§6)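 Liquid serial-dilution MIC against 3 freshly isolated clinical Candida strains (two C. glabrata, one C. krusei) in Sabouraud broth at pH 7.2 or 5.8. Inoculum was 10³/mL after 18 h pre-culture at 37 °C, read at 24 h, 37 °C. Range was 0.25–256 μg/mL. Endpoint was no visible growth versus a DMSO/water blank.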

In series [11] the target is Lanosterol 14-alpha demethylase (Candida albicans (strain SC5314 / ATCC MYA-2876) (Yeast), UniProt P10613). Briefly: Anticandida activity- (MIC90 compound) / (MIC90 bifonazole).
Sequence of Lanosterol 14-alpha demethylase (P10613 whole entry): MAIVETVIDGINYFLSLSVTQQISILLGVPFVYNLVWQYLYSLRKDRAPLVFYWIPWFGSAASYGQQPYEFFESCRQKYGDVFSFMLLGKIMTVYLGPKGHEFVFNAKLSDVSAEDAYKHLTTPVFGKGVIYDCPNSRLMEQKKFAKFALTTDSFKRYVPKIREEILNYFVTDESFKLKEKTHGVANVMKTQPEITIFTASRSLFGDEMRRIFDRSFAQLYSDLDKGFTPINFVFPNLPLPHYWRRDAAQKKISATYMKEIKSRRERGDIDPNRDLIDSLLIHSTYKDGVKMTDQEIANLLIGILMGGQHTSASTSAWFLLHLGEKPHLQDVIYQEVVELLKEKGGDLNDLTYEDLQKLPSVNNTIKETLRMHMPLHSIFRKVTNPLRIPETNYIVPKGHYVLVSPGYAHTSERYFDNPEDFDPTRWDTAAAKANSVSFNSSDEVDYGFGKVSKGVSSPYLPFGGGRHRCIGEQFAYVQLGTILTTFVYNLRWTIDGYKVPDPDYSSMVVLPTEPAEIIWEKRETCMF
The subject of series [12] is Candida. Briefly: Tested in vitro for antifungal activity against Candida species. at pH 7.2. The method in brief: as §3
Series [13] concerns Candida albicans. Briefly: In vitro antifungal activity against 40 strains at pH 7.2 minimum inhibitory concentration. The method in brief: (§7)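 Inocula were 10³/mL, pre-grown 18 h at 37 °C. MIC is the lowest concentration with no visible growth versus a DMSO/water blank at 24 h, 37 °C. The mean MIC is ΣMICi over the total strain number; MIC50/MIC90 cover 50%/90% of strains.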

Series [14] deals with Candida albicans. Description: In vitro antifungal activity against 40 strains at pH 7.2, (percent of resistant species at 256 ug/mL). The method in brief:
as §2

In series [15] the test system is Candida albicans. Briefly: Tested In vitro for antifungal activity at pH 5.8.
For series [16], the system named is Candida. Briefly: Tested in vitro for antifungal activity against candida Spp (Candida glabrata, Candida krusei) at pH 7.2 (percent of resistant species at 256 ug/mL). The gist of the method:
as §1

Series [17] relates to Candida. Briefly: Tested In vitro for antifungal activity against candida Spp (Candida glabrata, Candida krusei) at pH 7.2. The gist of the method: (§8)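 Inocula were 10³/mL, pre-grown 18 h at 37 °C. MIC is the lowest concentration with no visible growth versus a blank at 24 h, 37 °C. The mean MIC is ΣMICi over the strain number; MIC50/MIC90 are also reported.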
Series [18] deals with Candida albicans. The series is described as §5. The method in brief: as §2
The test system of series [19] is Candida albicans. Description: In vitro antifungal activity against 40 strains at pH 7.2. The gist of the method:
as §7

In series [20] the test system is Candida. Description: In vitro antifungal activity against candida Spp (Candida glabrata, Candida krusei) at pH 5.8,(percent of resistant species at 256 ug/mL). The gist of the method: as §1
The test system of series [21] is Candida. Briefly: Tested In vitro for antifungal activity against candida Spp (Candida glabrata, Candida krusei) at pH 5.8. The gist of the method:
as §8

Series [22] has as its system Candida. Briefly: Tested In vitro for antifungal activity against Candida species. at pH 7.2; (range is from 8 to 128). The method in brief:
as §6

Series [23] deals with Candida. Briefly: Tested in vitro for antifungal activity against Candida species. at pH 5.8 (percent of resistant species at 256 ug/mL). The method in brief:
as §1

Series [24] has as its system Candida. Description: Tested in vitro for antifungal activity against Candida species. at pH 5.8; range is from 4 to 16. The gist of the method:
as §3

Series [25] concerns Candida albicans. Briefly: In vitro antifungal activity against 40 strains of Candida albicans at pH 7.2; (percent of resistant species at 256 ug/mL). The gist of the method:
as §2

Series [26] concerns Candida albicans. Description: In vitro antifungal activity against 40 strains of Candida albicans at pH 5.8; (percent of resistant species at 256 ug/mL). The gist of the method: as §2
In series [27] the test system is Candida. Description: Tested In vitro for antifungal activity against Candida species. at pH 7.2; (percent of resistant species at 256 ug/mL). The gist of the method:
as §1

In series [28] the test system is Candida albicans. Briefly: In vitro antifungal activity against 40 strains of Candida albicans at pH 5.8; (range is from 1 to 32). The gist of the method:
as §4

The subject of series [29] is Candida albicans. Description: In vitro antifungal activity against 40 strains of Candida albicans at pH 7.2; minimum inhibitory concentration (range is from 4 to 64). The method in brief: as §4
Series [30] concerns Candida albicans. Briefly: In vitro antifungal activity against 40 strains of Candida albicans at pH 5.8. The gist of the method: as §4
In series [31] the test system is Candida albicans. Description: In vitro antifungal activity against 40 strains of Candida albicans at pH 7.2. The gist of the method:
as §4

Series [32] concerns Candida. Briefly: Tested In vitro for antifungal activity against Candida species. at pH 7.2. The method in brief:
as §6

For the molecule `Clc1ccc(-c2c[nH]cc2[C@H](c2ccc(Cl)cc2Cl)n2ccnc2)cc1`, the Resistance in series [1], in [2], in series [5] and in [7] was 0% throughout. In addition, the Range in series [3] worked out at 8 µg/mL; in series [8], 8 µg/mL; in [9], 32 µg/mL; in series [10], 64 µg/mL. Moreover, the MIC (as a rule, the lowest concentration that inhibits growth of the organism) was determined as 2.14 µg/mL (≈ 5.31 µM) in series [4], 3.6 µg/mL (≈ 8.94 µM) in [6], 6 µg/mL (≈ 14.9 µM) in series [10] and 5.01 µg/mL (≈ 12.4 µM) in series [12]. Further, the MIC50 (commonly an inhibitory concentration at the 50% level, which refers to growth in some studies and to a panel of isolates in others) in [4] was found to be 2 µg/mL (≈ 4.97 µM); in [6], 1 µg/mL (≈ 2.48 µM); in series [10], 8 µg/mL (≈ 19.9 µM); in series [12], 8 µg/mL (≈ 19.9 µM). Besides, the MIC90 (commonly the lowest concentration that inhibits either 90% of growth or 90% of the strains tested, depending on the study) in [4] was determined as 4 µg/mL (≈ 9.93 µM); in series [6] it was 2 µg/mL (≈ 4.97 µM); in series [10] it was 64 µg/mL (≈ 159 µM); in series [12], 8 µg/mL (≈ 19.9 µM). In series [11], the Ratio is 0.8.
Turning to `CC(=O)N1CCN(c2ccc(OCC3COC(Cn4ccnc4)(c4ccc(Cl)cc4Cl)O3)cc2)CC1` (stereo not given) [KETOCONAZOLE], the Range in series [13] was 2 µg/mL; in series [15], <0.25 µg/mL; in series [17], 2 µg/mL; in [21] it was <0.25 µg/mL. Besides, the Resistance in series [14], in [16], in series [18] and in series [20] was 0% throughout. In addition, the MIC in series [15] is 6.35 µg/mL (≈ 11.9 µM); in series [17], 8.6 µg/mL (≈ 16.2 µM); in [19], 9.26 µg/mL (≈ 17.4 µM); in series [21], 6.53 µg/mL (≈ 12.3 µM). The MIC50 in series [17] came out at 8 µg/mL (≈ 15.1 µM); in [19], 8 µg/mL (≈ 15.1 µM); in series [21], 32 µg/mL (≈ 60.2 µM). In addition, the MIC90 came out at 16 µg/mL (≈ 30.1 µM) in series [17], 32 µg/mL (≈ 60.2 µM) in series [19] and 128 µg/mL (≈ 241 µM) in [21].
As to `CSc1ccc(-c2c[nH]cc2[C@H](c2ccc(Cl)cc2Cl)n2ccnc2)cc1`, the Range in [22] is 128 µg/mL; in series [24] it was 16 µg/mL; in series [28] it was 32 µg/mL; in series [29], 64 µg/mL. Also, the Resistance in series [23], in series [25], in series [26] and in series [27] was 0% in each case. In addition, the minimum inhibitory concentration (MIC) turned out to be 7 µg/mL (≈ 16.9 µM) in series [30], 9.14 µg/mL (≈ 22.1 µM) in series [31], 9.3 µg/mL (≈ 22.4 µM) in series [10] and 66.6 µg/mL (≈ 161 µM) in series [32]. Further, the MIC50 came out at 4 µg/mL (≈ 9.65 µM) in series [30], 4 µg/mL (≈ 9.65 µM) in series [31], 8 µg/mL (≈ 19.3 µM) in [10] and 64 µg/mL (≈ 154 µM) in series [32]. Moreover, the MIC90 was 8 µg/mL (≈ 19.3 µM) in series [30], 8 µg/mL (≈ 19.3 µM) in series [31], 16 µg/mL (≈ 38.6 µM) in series [10] and 128 µg/mL (≈ 309 µM) in series [32]. Also, the Ratio in [11] is 3.
